Experimental findings from ChEMBL document CHEMBL3045950, “Design, synthesis, and analysis of the quantitative structure-activity relationships of 4-phenyl-acyl-substituted 3-(2,5-dimethylphenyl)-4-hydroxy-1-azaspiro[4.5]dec-3-ene-2,8-dione derivatives” (2012) are described below.

Structures are written as SMILES.

Type in all cases: functional
In test [1] the test system is Aphis fabae. The test is described as follows: Insecticidal activity against Aphis fabae (black bean aphid) apterous third-instar nymphae in tender soybean shoots assessed as inhibition activity at 100 mg/L after 72 hr. A digest of the protocol: (§1)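 Test solutions were made in N,N-dimethylformamide and diluted to working concentration with distilled water containing TW-80 (0.1 mL L⁻¹). Aphids were dipped following a slightly modified FAO dip test. Assessment was made 72 h after treatment. Each treatment was run three times, and control groups were given water only. Deviation of values was 5%.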

The test system of test [2] is Aphis fabae. The test is described as follows: Insecticidal activity against Aphis fabae (black bean aphid) apterous third-instar nymphae in tender soybean shoots assessed as inhibition activity at 10 mg/L after 72 hr. A digest of the protocol:
as §1

Test [3] has as its system Tetranychus cinnabarinus. The test is described as follows: Larvicidal activity against Tetranychus cinnabarinus (carmine spider mite) fifty third-instar mite larvae assessed as inhibition activity at 100 mg/L after 72 hr. A digest of the protocol: (§2)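 Test solutions were made in N,N-dimethylformamide and diluted with distilled water containing TW-80 (0.1 mL L⁻¹). Fifty third-instar larvae were dipped in the dilution for 5 s, and excess liquid was removed. Larvae were then held in an air-conditioned room, and mortality was scored at 72 h. Tests were run in triplicate, and controls were treated with water only.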

Test [4] concerns Tetranychus cinnabarinus. Kind of test: Larvicidal activity against Tetranychus cinnabarinus ( carmine spider mite ) fifty third-instar mite larvae assessed as inhibition activity at 10 mg/L after 72 hr. The essentials:
as §2

As to `Cc1ccc(C)c(C2=C(OC(=O)c3ccc(Cl)cc3)C3(CCC(=O)CC3)NC2=O)c1`, the inhibition (as a rule, the drop in the measured response relative to a control, in per cent) at 100 µg/mL in test [1] was determined as 68.2%; in test [3] it was 42.9%. Further, the inhibition at 10 µg/mL in test [2] stood at 10.8%; in test [4] it was 9.23%.

With `Cc1ccc(C)c(CC(=O)OC2=C(c3cc(C)ccc3C)C(=O)NC23CCC(=O)CC3)c1`, the inhibition at 100 µg/mL was determined as 76.2% in test [1] and 61.6% in test [3]. Moreover, the inhibition at 10 µg/mL in test [2] is 37.3%; in test [4], 24.6%.

`Cc1cc(C)c(CC(=O)OC2=C(c3cc(C)ccc3C)C(=O)NC23CCC(=O)CC3)c(C)c1`: the inhibition at 100 µg/mL was 69.2% in test [1] and 39.4% in test [3]. The inhibition at 10 µg/mL in test [2] was determined as 25.2%; in test [4], 12.1%.

On to `COc1ccc(CC(=O)OC2=C(c3cc(C)ccc3C)C(=O)NC23CCC(=O)CC3)cc1`, for which the inhibition at 100 µg/mL came to 92.1% in test [1] and 80.5% in test [3]. For the same compound, the inhibition at 10 µg/mL in test [2] was 87.3%; in test [4] it was 24.4%.

With `Cc1ccc(C)c(C2=C(OC(=O)Cc3ccc(F)cc3)C3(CCC(=O)CC3)NC2=O)c1`, the inhibition at 100 µg/mL is 93.7% in test [1] and 49% in test [3]. In addition, the inhibition at 10 µg/mL amounted to 69.3% in test [2] and 29.9% in test [4].

As for `Cc1ccc(C)c(C2=C(OC(=O)Cc3ccccc3Cl)C3(CCC(=O)CC3)NC2=O)c1`, the inhibition at 100 µg/mL was found to be 96.5% in test [1] and 53.5% in test [3]. In addition, the inhibition at 10 µg/mL came out at 59.2% in test [2] and 28.3% in test [4].

For `Cc1ccc(C)c(C2=C(OC(=O)Cc3cccc(Cl)c3)C3(CCC(=O)CC3)NC2=O)c1`, the inhibition at 100 µg/mL stood at 44.6% in test [1] and 24.7% in test [3]. In addition, the figures for the inhibition at 10 µg/mL in test [2] and in test [4] were 13.6% and 3.23%, respectively.

As to `Cc1ccc(C)c(C2=C(OC(=O)Cc3ccc(Cl)cc3)C3(CCC(=O)CC3)NC2=O)c1`, the inhibition at 100 µg/mL in test [1] was 89.8%; in test [3], 58%. Besides, the inhibition at 10 µg/mL in test [2] turned out to be 47.3%; in test [4], 17.8%.

`Cc1ccc(C)c(C2=C(OC(=O)Cc3ccc(Cl)cc3Cl)C3(CCC(=O)CC3)NC2=O)c1`: the results for the inhibition at 100 µg/mL in test [1] and in test [3] were 85.6% and 75.9%, respectively. Also, the values for the inhibition at 10 µg/mL in test [2] and in test [4] were 26.9% and 31.2%, respectively.

In the case of `Cc1ccc(C)c(C2=C(OC(=O)Cc3ccc(Cl)c(Cl)c3)C3(CCC(=O)CC3)NC2=O)c1`, the inhibition at 100 µg/mL in test [1] was 97.3%; in test [3], 71.7%. Moreover, the inhibition at 10 µg/mL amounted to 49.3% in test [2] and 28.9% in test [4].

Consider `Cc1ccc(C)c(C2=C(OC(=O)Cc3ccc(Br)cc3)C3(CCC(=O)CC3)NC2=O)c1`, for which the inhibition at 100 µg/mL in test [1] was determined as 47.8%; in test [3], 32.5%. The inhibition at 10 µg/mL in test [2] is 9.78%; in test [4], 5.25%.

As for `Cc1ccc(C)c(C2=C(OC(=O)Cc3ccc(C(F)(F)F)cc3)C3(CCC(=O)CC3)NC2=O)c1`, the values for the inhibition at 100 µg/mL in test [1] and in test [3] were 98.6% and 85.3%, respectively. The inhibition at 10 µg/mL in test [2] came to 60%; in test [4], 49%.

For `Cc1ccc(C)c(C2=C(OC(=O)Cc3ccc([N+](=O)[O-])cc3)C3(CCC(=O)CC3)NC2=O)c1`, the inhibition at 100 µg/mL in test [1] turned out to be 92.2%; in test [3], 73.8%. Moreover, the inhibition at 10 µg/mL in test [2] was 32.3%; in test [4], 16.3%.

`CCOC(=O)OC1=C(c2cc(C)ccc2C)C(=O)NC12CCC(=O)CC2`: the inhibition at 100 µg/mL in test [1] was found to be 93.5%; in test [3], 62.3%. Besides, the inhibition at 10 µg/mL in test [2] was 45.9%; in test [4] it was 30.4%.

Regarding `CCCC(=O)OC1=C(c2cc(C)ccc2C)C(=O)NC12CCC(=O)CC2`, the results for the inhibition at 100 µg/mL in test [1] and in test [3] were 98.7% and 54.7%, respectively. In addition, the inhibition at 10 µg/mL in test [2] was found to be 37.3%; in test [4], 19.7%.

As to `Cc1ccc(C)c(C2=C(OC(=O)CC(C)(C)C)C3(CCC(=O)CC3)NC2=O)c1`, the inhibition at 100 µg/mL is 62.1% in test [1] and 26.1% in test [3]. Moreover, the results for the inhibition at 10 µg/mL in test [2] and in test [4] were 21.6% and 8.76%, respectively.

On to `C/C=C/C(=O)OC1=C(c2cc(C)ccc2C)C(=O)NC12CCC(=O)CC2`, for which the inhibition at 100 µg/mL was determined as 85.6% in test [1] and 58.2% in test [3]. Besides, the inhibition at 10 µg/mL in test [2] was 34.9%; in test [4], 23.4%.

Regarding `Cc1ccc(C)c(C2=C(OC(=O)c3ccccc3)C3(CCC(=O)CC3)NC2=O)c1`, the inhibition at 100 µg/mL was found to be 91.8% in test [1] and 49.8% in test [3]. Besides, the inhibition at 10 µg/mL is 29.3% in test [2] and 18.2% in test [4].

For `Cc1ccc(C)c(C2=C(OC(=O)c3ccccc3C)C3(CCC(=O)CC3)NC2=O)c1`, the inhibition at 100 µg/mL in test [1] came out at 25.5%; in test [3], 59.4%. In addition, the results for the inhibition at 10 µg/mL in test [2] and in test [4] were 6.27% and 17.3%, respectively.

With `Cc1ccc(C)c(C2=C(OC(=O)Cc3ccccc3)C3(CCC(=O)CC3)NC2=O)c1`, the inhibition at 100 µg/mL in test [1] is 95.6%; in test [3], 66.8%. The inhibition at 10 µg/mL in test [2] is 62.8%; in test [4], 38.9%.

For `Cc1ccc(CC(=O)OC2=C(c3cc(C)ccc3C)C(=O)NC23CCC(=O)CC3)cc1`, the inhibition at 100 µg/mL in test [1] amounted to 73.5%; in test [3] it was 70.8%. Besides, the values for the inhibition at 10 µg/mL in test [2] and in test [4] were 48.4% and 21.8%, respectively.

On to `CCC(C)(C)C(=O)OC1=C(c2ccc(Cl)cc2Cl)C(=O)OC12CCCCC2` [SPIRODICLOFEN], for which the inhibition at 100 µg/mL is 60.3% in test [1] and 70.6% in test [3]. The inhibition at 10 µg/mL was 19.4% in test [2] and 36.7% in test [4].

For `Cc1cc(C)c(C2=C(OC(=O)CC(C)(C)C)C3(CCCC3)OC2=O)c(C)c1` [SPIROMESIFEN], the inhibition at 100 µg/mL in test [1] was found to be 62.5%; in test [3], 80.2%. The figures for the inhibition at 10 µg/mL in test [2] and in test [4] were 14.3% and 42.1%, respectively.

As to `CCOC(=O)OC1=C(c2cc(C)ccc2C)C(=O)N[C@]12CC[C@@H](OC)CC2` [SPIROTETRAMAT], the inhibition at 100 µg/mL in test [1] was found to be 100%; in test [3], 75%. Also, the inhibition at 10 µg/mL in test [2] came to 96.8%; in test [4], 26.3%.
